Published values pooled from the literature.
Lines come from different studies, so protocols differ.
Target: Rhodopsin kinase GRK7 (GRK7, Homo sapiens, UniProt Q8WTQ7)
Residues used in one study (Q8WTQ7 1-553): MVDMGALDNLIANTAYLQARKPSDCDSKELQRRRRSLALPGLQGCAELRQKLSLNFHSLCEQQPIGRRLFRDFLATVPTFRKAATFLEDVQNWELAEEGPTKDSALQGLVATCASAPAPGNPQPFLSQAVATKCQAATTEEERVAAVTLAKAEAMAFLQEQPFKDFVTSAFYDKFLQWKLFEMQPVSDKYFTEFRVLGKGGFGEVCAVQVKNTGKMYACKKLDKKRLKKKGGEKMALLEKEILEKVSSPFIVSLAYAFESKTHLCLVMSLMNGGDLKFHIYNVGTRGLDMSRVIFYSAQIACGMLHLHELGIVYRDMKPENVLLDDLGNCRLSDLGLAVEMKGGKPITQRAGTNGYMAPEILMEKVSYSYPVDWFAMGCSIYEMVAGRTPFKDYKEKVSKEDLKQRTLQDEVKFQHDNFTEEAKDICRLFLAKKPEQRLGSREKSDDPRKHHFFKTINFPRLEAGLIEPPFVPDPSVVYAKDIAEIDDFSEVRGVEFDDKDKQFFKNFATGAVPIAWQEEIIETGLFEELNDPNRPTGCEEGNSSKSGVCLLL

`CN1CCN(c2cnc3c(C4CCN(C(=O)c5ccc(OC(F)(F)F)cc5N)CC4)ncnc3c2)CC1` gave a remaining binding of 87% (cell-free assay, competition with immobilised ligand; 1 µM).
The remaining signal of `O=C1Nc2ccc(Cl)cc2C1=Cc1cc(Cl)c(O)c(Cl)c1` is reported as 97.3% (cell-free assay; 0.5 µM).
The activity vs control of `Cc1ccc(C(=O)NCc2ccsc2)cc1C#Cc1cn(C(C)C)c2ncnc(N)c12` is reported as 100% (enzyme activity, inhibitor; 1 µM).
With `CC(C)(O)[C@H]1CC[C@H](Nc2ccc3ncc(-c4cccc(C(F)(F)F)c4)n3n2)CC1` the remaining activity was 38% (enzyme activity, inhibitor; 1 µM).
`CS(=O)(=O)c1cc(C2(NC(=O)c3cncc4c3cnn4-c3ccc(F)cc3)CC2)ccn1` gave a remaining binding of 96% (cell-free assay, competition with immobilised ligand; 1 µM).
`COc1cc2ncnc(Nc3ccc(Oc4ccccc4)c(C)c3C)c2cc1OC` has an inhibition of 0% (enzyme activity, inhibitor; 1 µM).
With `Cc1ccc(NC(=O)c2ccc(C)c(C(F)(F)F)c2)cc1C#Cc1nn(C2CCC(O)CC2)c2ncnc(N)c12` (centres unmarked) the remaining signal was 101% (cell-free assay; 10 µM).
With `Cc1c(NC(=O)c2cc(C(N)=O)nc3cc(F)ccc23)c(C(F)(F)F)nn1Cc1ccc(C#N)cc1` the remaining binding was 75% (cell-free assay, competition with immobilised ligand; 1 µM).
`CC(C)(C)c1nc(-c2cccc(NS(=O)(=O)c3c(F)cccc3F)c2F)c(-c2ccnc(N)n2)s1` has a remaining activity of 76% (enzyme activity, inhibitor, radiometric; 1 µM).
With `O=C(O)[C@@H]1[C@@H](Cn2nnc3ccccc3c2=O)CC[C@H]1C(=O)c1ccc(OCCC2CCOCC2)cc1` the remaining binding was 100% (cell-free assay, competition with immobilised ligand; 1 µM).
`Cc1sc(C(=O)NC2COC2)cc1-n1cc(NC(=O)Nc2c(F)cccc2Cl)cn1` has a remaining activity of 99.9% (enzyme activity, inhibitor; 10 µM).
With `CCCS(=O)(=O)Nc1ccc(F)c(C(=O)c2c[nH]c3ncc(-c4ccc(Cl)cc4)cc23)c1F` the inhibition was under 10% (enzyme activity, inhibitor; 1 µM).
The activity vs control of `Cc1cc(NC(=O)c2cccc3cc(-c4cccc5[nH]nc(N)c45)ccc23)ccc1F` is reported as 114% (enzyme activity, inhibitor; 0.1 µM).
With `C[C@@H]1CCN(c2nccc(-c3cnn4ncccc34)n2)C1` the remaining binding was 82% (binding; 1 µM).
`Cc1cnc(NC2CCOCC2)nc1-n1cnc(C(=O)NC(CN)c2cc(F)cc(Cl)c2)c1` (centres unmarked) has a remaining activity of 85% (enzyme activity, inhibitor, radiometric; 1 µM).
`CC1=C(C#N)C(c2ccc3c(c2)c(NC(=O)c2ccccc2C)nn3C)C(C#N)=C(C)N1` has a remaining binding of 70% (cell-free assay, competition with immobilised ligand; 1 µM).
The remaining signal of `COc1cc2c(N3CCN(C(=O)Nc4ccc(OC(C)C)cc4)CC3)ncnc2cc1OCCCN1CCCCC1` is reported as 104% (cell-free assay; 0.5 µM).
